Reference: ChEMBL document CHEMBL1156595, “Studies on the antifungal properties of N-thiolated beta-lactams” (2008)

Legend:
Format in all cases: functional
Kluyveromyces marxianus = assay: Antifungal activity against Candida kefyr ATCC 20409 assessed as growth inhibition zone at 50 ug after 24 hrs by Kirby-Bauer agar diffusion assay; settings: ATCC 20409, 24 h, read-out: IZ
Method in brief: (§1)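 Disk diffusion on yeast nitrogen base agar, swabbed with a McFarland 0.5 suspension in saline. 6 mm cellulose disks carried 10 µL of a 5 mg/mL CH2Cl2 stock (50 ug per disk), air-dried, three disks per plate. Plates were sealed and incubated 24 h at 37°C. Cleared inhibition zones were measured and averaged over triplicates.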

Candida tropicalis = assay: Antifungal activity against Candida tropicalis clinical isolate assessed as growth inhibition zone at 50 ug after 24 hrs by Kirby-Bauer agar diffusion assay; settings: read-out: IZ; method in brief: as §1
Candida albicans = assay: Antifungal activity against Candida albicans ATCC 2091 assessed as growth inhibition zone at 50 ug after 24 hrs by Kirby-Bauer agar diffusion assay; settings: ATCC 2091, 24 h, read-out: IZ; method in brief: as §1
Candida parapsilosis = assay: Antifungal activity against Candida parapsilosis ATCC 22019 assessed as growth inhibition zone at 50 ug after 24 hrs by Kirby-Bauer agar diffusion assay; settings: Lodderomyces parapsilosis, ATCC 22019, 24 h; read-out: IZ; method in brief: as §1
Clavispora lusitaniae = assay: Antifungal activity against Candida lusitaniae ATCC 34449 assessed as growth inhibition zone at 50 ug after 24 by Kirby-Bauer agar diffusion assay; settings: read-out: IZ; method in brief: as §1
Pichia kudriavzevii = assay: Antifungal activity against Candida krusei ATCC 14243 assessed as growth inhibition zone at 50 ug after 24hrs by Kirby-Bauer agar diffusion assay; settings: ATCC 14243, 24 h, read-out: IZ; method in brief: as §1
Cyberlindnera jadinii = assay: Antifungal activity against Candida utilis ATCC 29950 assessed as growth inhibition zone at 50 ug after 24 by Kirby-Bauer agar diffusion assay; settings: Williopsis jadinii, read-out: IZ; method in brief: as §1
Nakaseomyces glabratus = assay: Antifungal activity against Candida glabrata ATCC 15126 assessed as growth inhibition zone at 50 ug after 24 hrs by Kirby-Bauer agar diffusion assay; settings: ATCC 15126, 24 h, read-out: IZ; method in brief: as §1

Compound	zone of inhibition at 50 µg/disc (Kluyveromyces marxianus)	zone of inhibition at 50 µg/disc (Candida tropicalis)	zone of inhibition at 50 µg/disc (Candida albicans)	zone of inhibition at 50 µg/disc (Candida parapsilosis)	zone of inhibition at 50 µg/disc (Clavispora lusitaniae)	zone of inhibition at 50 µg/disc (Pichia kudriavzevii)	zone of inhibition at 50 µg/disc (Cyberlindnera jadinii)	zone of inhibition at 50 µg/disc (Nakaseomyces glabratus)
CSN1C(=O)[C@@H](OC(C)=O)[C@H]1c1ccccc1	0 mm	11 mm	14 mm	0 mm	10 mm	0 mm	16 mm	0 mm
CO[C@H]1C(=O)N(SC)[C@H]1c1ccc(Cl)cc1Cl	28 mm	23 mm	27 mm	31 mm	22 mm	0 mm	21 mm	32 mm
CO[C@H]1C(=O)N(SC)[C@H]1c1cccc(Br)c1	14 mm	18 mm	20 mm	18 mm	15 mm	0 mm	14 mm	17 mm
CO[C@H]1C(=O)N(SC)[C@H]1c1cccc(F)c1	13 mm	0 mm	14 mm	22 mm	0 mm	0 mm	16 mm	0 mm
CSN1C(=O)[C@H](Oc2ccccc2)[C@@H]1/C=C/c1ccccc1	0 mm	0 mm	0 mm	0 mm	0 mm	0 mm	0 mm	9 mm
CO[C@H]1C(=O)N(SC)[C@H]1/C=C/c1ccccc1	14 mm	14 mm	27 mm	13 mm	14 mm	0 mm	19 mm	16 mm
CO[C@H]1C(=O)N(SC)[C@H]1c1ccc(I)cc1	19 mm	12 mm	16 mm	25 mm	20 mm	0 mm	20 mm	22 mm
CO[C@H]1C(=O)N(SC)[C@H]1c1cc(F)c(F)c(F)c1	17 mm	19 mm	25 mm	34 mm	25 mm	0 mm	29 mm	18 mm
CO[C@H]1C(=O)N(SC)[C@H]1c1ccccc1F	15 mm	0 mm	15 mm	19 mm	0 mm	0 mm	14 mm	0 mm
CSN1C(=O)[C@H](OC(C)=O)[C@@H]1/C=C/c1ccccc1	12 mm	0 mm	0 mm	0 mm	0 mm	0 mm	13 mm	14 mm
CO[C@H]1C(=O)N(SC)[C@H]1c1ccccc1I	15 mm	15 mm	16 mm	22 mm	17 mm	0 mm	15 mm	20 mm
CO[C@H]1C(=O)N(SC)[C@H]1c1ccc(F)cc1		0 mm	16 mm	21 mm	0 mm	0 mm		0 mm
CO[C@H]1C(=O)N(SC)[C@H]1c1ccc(Cl)cc1	10 mm	0 mm	0 mm	0 mm	14 mm	0 mm	0 mm	0 mm
CO[C@H]1C(=O)N(SC)[C@H]1c1cc(F)c(F)cc1F	16 mm	20 mm	25 mm	22 mm	14 mm	0 mm	14 mm	14 mm
CO[C@H]1C(=O)N(SC)[C@H]1c1cccc(Cl)c1	13 mm	20 mm	23 mm	28 mm	13 mm	0 mm	19 mm	21 mm
CO[C@H]1C(=O)N(SC)[C@H]1CCc1ccccc1	24 mm	17 mm	34 mm	14 mm	15 mm	0 mm	28 mm	20 mm
CCC(C)SN1C(=O)[C@H](OC)[C@@H]1c1ccccc1Cl (stereo partly drawn)	0 mm	13 mm	16 mm	0 mm	0 mm	0 mm	0 mm	0 mm
CO[C@H]1C(=O)N(SC)[C@H]1c1cccc(I)c1	15 mm	14 mm	14 mm	22 mm	19 mm	0 mm	15 mm	19 mm
CSN1C(=O)[C@H](OC(C)=O)[C@@H]1CCc1ccccc1	13 mm	0 mm	0 mm	0 mm	0 mm	0 mm	0 mm	15 mm
CO[C@H]1C(=O)N(SC)[C@H]1c1ccc(Br)cc1	17 mm	20 mm	25 mm	23 mm	17 mm	0 mm	17 mm	19 mm
CSN1C(=O)[C@H](OC(C)=O)[C@@H]1c1ccccc1	9 mm	15 mm	14 mm	0 mm	15 mm	0 mm	16 mm	0 mm
CO[C@H]1C(=O)N(SC)[C@H]1c1cc(Cl)cc(Cl)c1Cl	30 mm	22 mm	23 mm	26 mm	23 mm	0 mm	19 mm	31 mm
CO[C@H]1C(=O)N(SC)[C@H]1c1cc(F)cc(F)c1F	15 mm	24 mm	18 mm	22 mm	17 mm	0 mm	16 mm	11 mm
CO[C@H]1C(=O)N(SC)[C@H]1c1ccccc1Br	13 mm	21 mm	25 mm	40 mm	19 mm	0 mm	25 mm	17 mm
CSN1C(=O)[C@H](Oc2ccccc2)[C@@H]1CCc1ccccc1	19 mm	19 mm	25 mm	14 mm	14 mm	0 mm	21 mm	18 mm
